The target of assay [1] is T1, Type-2 angiotensin II receptor (Homo sapiens, UniProt P50052).
T1 sequence (P50052 whole entry): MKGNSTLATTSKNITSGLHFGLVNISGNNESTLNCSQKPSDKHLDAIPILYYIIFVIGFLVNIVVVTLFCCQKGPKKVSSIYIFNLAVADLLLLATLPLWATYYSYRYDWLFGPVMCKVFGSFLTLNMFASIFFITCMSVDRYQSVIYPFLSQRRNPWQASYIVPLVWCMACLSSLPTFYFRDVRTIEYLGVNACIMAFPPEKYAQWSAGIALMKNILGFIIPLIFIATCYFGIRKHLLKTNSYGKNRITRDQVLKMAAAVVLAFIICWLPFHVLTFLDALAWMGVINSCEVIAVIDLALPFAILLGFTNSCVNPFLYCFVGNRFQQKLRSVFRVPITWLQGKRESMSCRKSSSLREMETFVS
As to the kind of experiment: Displacement of [125I]-Sar1Ile8-angiotensin 2 from angiotensin 2 AT2 receptor (unknown origin) after 180 mins by gamma counting analysis. In general terms: Displacement assays read how much labelled ligand stays bound in the presence of the test substance.

In assay [2] the target is T2, Type-1 angiotensin II receptor (Homo sapiens, UniProt P30556).
T2 sequence (P30556 whole entry): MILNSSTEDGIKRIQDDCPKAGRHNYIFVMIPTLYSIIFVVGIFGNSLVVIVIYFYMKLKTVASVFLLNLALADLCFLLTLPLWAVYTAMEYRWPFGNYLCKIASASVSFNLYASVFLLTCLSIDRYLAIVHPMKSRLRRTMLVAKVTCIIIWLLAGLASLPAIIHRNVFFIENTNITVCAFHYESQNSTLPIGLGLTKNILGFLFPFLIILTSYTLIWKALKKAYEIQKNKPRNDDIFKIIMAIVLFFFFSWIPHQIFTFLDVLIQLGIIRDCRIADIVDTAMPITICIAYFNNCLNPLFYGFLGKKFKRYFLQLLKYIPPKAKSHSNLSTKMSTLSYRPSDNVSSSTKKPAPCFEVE
Description: Displacement of [125I]-Sar1Ile8-angiotensin 2 from angiotensin 2 AT1 receptor (unknown origin) after 180 mins by gamma counting analysis.

Assay [3] in a line: Antagonist activity at angiotensin 2 receptor in Japanese white rabbit thoracic aorta assessed as inhibition of angiotensin 2-induced contraction after 60 mins by Schild plot analysis. The class given is tissue-based, Oryctolagus cuniculus. The procedure, abridged:
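Helical aortic strips (3-4 mm wide, 15-20 mm long) in 10-mL baths of bicarbonate salt solution (CaCl2·2H2O 2.5, NaHCO3 25, glucose 11.1), 37 °C, 95% O2/5% CO2, isometric tension. 1 h equilibration with 15-min washes; 67 mM KCl sets maximal contraction; 30 min washout; antagonist or vehicle for 60 min, then cumulative Ang II curves, one per strip. Response as % of KCl maximum; pA2 from Schild plot.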

In assay [4] the target is T3, Type-1 angiotensin II receptor (Homo sapiens) (UniProt P30556).
T3 sequence (whole entry): T2 sequence (P30556 whole entry)
Description: Ratio of losartan IC50 to compound IC50 for angiotensin 2 AT1 receptor (unknown origin).

In a further assay the test system is Rattus norvegicus. As to the kind of experiment: Antihypertensive activity in SHR rat assessed as decrease in blood pressure at 10 mg/kg, po by tail plethysmography. It is filed as functional. The procedure, abridged:
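Male SHR, 19-21 weeks old, n = 6 per group, with a vehicle group (water, 10 mL/kg). Single oral dose of 10 mg/kg. Blood pressure and heart rate measured by tail plethysmography in unanesthetized rats after a warming period.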

Results on 18 compounds are retold here after ChEMBL document CHEMBL2434924, “Nonpeptidic angiotensin II AT₁ receptor antagonists derived from 6-substituted aminocarbonyl and acylamino benzimidazoles” (Eur J Med Chem, 2013).

Molecules are shown by their SMILES.

For orientation: IC50 means the concentration at which inhibition is half-maximal. As usually defined, the pA2 is a measure of antagonist potency on a negative log scale.

As for `CCCc1nc2c(C)cc(C(=O)NCCCN3CCOCC3)cc2n1Cc1ccc(-c2ccccc2C(=O)O)cc1`, the IC50 in assay [1] was found to be 718 nM; in assay [2], 10 nM.

Turning to `CCCCc1nc(Cl)c(CO)n1Cc1ccc(-c2ccccc2-c2nnn[nH]2)cc1` [LOSARTAN], in assay [3], the pA2 turned out to be 7.92.

`CCCc1nc2c(C)cc(NC(=O)c3ccccc3)cc2n1Cc1ccc(-c2ccccc2C(=O)O)cc1`: the IC50 came to 6 nM in assay [1] and 3.9 nM in assay [2].

With `CCCc1nc2c(C)cc(NC(=O)Cc3ccccc3)cc2n1Cc1ccc(-c2ccccc2C(=O)O)cc1`, the IC50 in assay [1] came out at 77 nM; in assay [2] it was 1.2 nM. Also, the pA2 in assay [3] is recorded as 8.21.

For the compound `CCCc1nc2c(C)cc(C(=O)NCCN3CCOCC3)cc2n1Cc1ccc(-c2ccccc2C(=O)O)cc1`, the IC50 is > 10000 nM in assay [1] and 11 nM in assay [2]. In addition, in assay [3], the pA2 is 8.2.

On to `CCCc1nc2c(C)cc(NC(=O)c3ccc(C)cc3)cc2n1Cc1ccc(-c2ccccc2C(=O)O)cc1`, for which the IC50 in assay [1] was > 10000 nM; in assay [2], 4.9 nM. Besides, in assay [3], the pA2 came to 8.25.

Consider `CCCc1nc2c(C)cc(NC(=O)OC)cc2n1Cc1ccc(-c2ccccc2C(=O)O)cc1`, for which the IC50 worked out at 4370 nM in assay [1] and 0.7 nM in assay [2]. Further, the pA2 in assay [3] is recorded as 8.15.

Regarding `CCCc1nc2c(C)cc(C(=O)Nc3ccc(C)cc3)cc2n1Cc1ccc(-c2ccccc2C(=O)O)cc1`, the IC50 in assay [1] is 61 nM; in assay [2] it was 39 nM.

In the case of `CCCc1nc2c(C)cc(NC(C)=O)cc2n1Cc1ccc(-c2ccccc2C(=O)O)cc1`, the IC50 in assay [2] amounted to 1430 nM.

As to `CCCc1nc2c(C)cc(NC(=O)CC)cc2n1Cc1ccc(-c2ccccc2C(=O)O)cc1`, the IC50 is 78 nM in assay [1] and 0.4 nM in assay [2].

`CCCc1nc2c(C)cc(NC(=O)CCc3ccccc3)cc2n1Cc1ccc(-c2ccccc2C(=O)O)cc1`: the IC50 in assay [1] came out at 149 nM; in assay [2], 0.1 nM. In assay [3], the pA2 is reported as 8.43. In addition, the Ratio IC50 in assay [4] was 10. Also, the Activity in the assay on Rattus norvegicus is recorded as >30 mmHg.

Consider `CCCc1nc2c(C)cc(C(=O)NCCc3ccccc3)cc2n1Cc1ccc(-c2ccccc2C(=O)O)cc1`, for which the IC50 was > 10000 nM in assay [1] and 3 nM in assay [2]. Also, the pA2 in assay [3] came out at 8.51. The Ratio IC50 in assay [4] amounted to 10. The Activity in the assay with Rattus norvegicus is >30 mmHg.

In assay [2], `CCCNC(=O)c1cc(C)c2nc(CCC)n(Cc3ccc(-c4ccccc4C(=O)O)cc3)c2c1` gave an IC50 of 1340 nM.

Turning to `CCCCNC(=O)c1cc(C)c2nc(CCC)n(Cc3ccc(-c4ccccc4C(=O)O)cc3)c2c1`, the results for the half-maximal inhibitory concentration (IC50) in assay [1] and in assay [2] were 164 nM and 13 nM, respectively.

On to `CCCc1nc2c(C)cc(C(=O)N3CCCCC3)cc2n1Cc1ccc(-c2ccccc2C(=O)O)cc1`, for which the values for the IC50 in assay [1] and in assay [2] were 42 nM and 20 nM, respectively.

As to `CCCC(=O)Nc1cc(C)c2nc(CCC)n(Cc3ccc(-c4ccccc4C(=O)O)cc3)c2c1`, the IC50 in assay [1] amounted to 53 nM; in assay [2] it was 0.3 nM.

`CCCc1nc2c(C)cc(C(=O)N3CCOCC3)cc2n1Cc1ccc(-c2ccccc2C(=O)O)cc1`: the IC50 in assay [2] turned out to be 1010 nM.

`CCCc1nc2c(C)cc(C(=O)NCCCc3ccccc3)cc2n1Cc1ccc(-c2ccccc2C(=O)O)cc1` yielded an IC50 in assay [2] of 115 nM.
